Here are results for twelve molecules from ChEMBL document CHEMBL1149055, “Spiroquinazoline, a novel substance P inhibitor with a new carbon skeleton, isolated from Aspergillus flavipes” (J Nat Prod, 1994).

Calls of active or inactive are those of the source. No cut-off for these calls is given here.

One experiment deals with T1, Substance-P receptor (Homo sapiens, UniProt P25103). The experiment is described as follows: Displacement of [3H]substance P from NK1 receptor in human astrocytoma cells. Type of experiment: cell-based. In outline: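 Whole human astrocytoma cells; inhibition of [³H]-SP binding reported as a Ki in μM.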
T1 sequence (P25103 whole entry): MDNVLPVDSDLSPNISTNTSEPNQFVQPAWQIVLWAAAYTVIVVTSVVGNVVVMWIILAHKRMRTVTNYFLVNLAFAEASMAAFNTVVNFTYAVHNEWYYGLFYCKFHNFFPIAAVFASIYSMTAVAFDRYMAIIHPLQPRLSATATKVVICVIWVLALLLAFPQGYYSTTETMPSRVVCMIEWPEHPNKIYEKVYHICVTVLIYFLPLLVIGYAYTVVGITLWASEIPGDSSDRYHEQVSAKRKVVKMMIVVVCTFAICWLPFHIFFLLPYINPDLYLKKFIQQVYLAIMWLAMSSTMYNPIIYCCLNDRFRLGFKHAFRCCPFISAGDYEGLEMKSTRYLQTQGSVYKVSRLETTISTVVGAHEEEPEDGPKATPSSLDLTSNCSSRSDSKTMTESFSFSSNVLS
Take `C=CC(C)(C)[C@@]12C[C@H]3C(=O)Nc4ccccc4C(=O)N3[C@@H]1N(C(C)=O)c1ccccc12` [ACYL ASZONALENIN]: the affinity corresponds to a Ki of 170 µM.
`C[C@@]12NC(=O)[C@@H](C[C@@]13c1ccccc1N1C(=O)CN[C@@H]13)n1c2nc2ccccc2c1=O` [SPIROQUINAZOLINE]: the affinity corresponds to a Ki of 95 µM.

Another experiment concerns the target T1, Substance-P receptor. The experiment is described as follows: Displacement of [3H]substance P from NK1 receptor in human astrocytoma cells at 200 uM. Type of experiment: cell-based.
Consider `O=C1N[C@@H](Cc2ccc(O)cc2)C(=O)N2CCC[C@@H]12`, for which the result was inactive.
Consider `CC(C)[C@@H]1NC(=O)[C@@H]2CCCN2C1=O`, for which the outcome was inactive.
The same measure, in the same setting: then `O=C1N[C@@H](Cc2ccc(O)cc2)C(=O)N2CCC[C@H]12`, with “inactive”; and `O=C1N[C@@H](Cc2ccccc2)C(=O)N2CCC[C@H]12`, with “inactive”; and `O=C1N[C@@H](Cc2ccccc2)C(=O)N2CCC[C@@H]12`, with “inactive”.
Regarding `O=C(N[C@H](CO)Cc1ccccc1)c1ccccc1`, the outcome was inactive.
On to `O=C1N[C@@H](Cc2c[nH]c3ccccc23)C(=O)Nc2ccccc21`, for which the outcome was inactive.
Turning to `CC(C)[C@@H]1NC(=O)[C@H]2CCCN2C1=O`, the outcome was inactive.
Still for that read-out and setting: then `C[C@H]1N[C@H]2N(C1=O)c1ccccc1[C@@]21C[C@@H]2C(=O)N[C@](C)(O1)c1nc3ccccc3c(=O)n12`, with “inactive”; and `CC(C)C[C@@H]1NC(=O)[C@@H]2CCCN2C1=O`, with “inactive”.
